Laboratory results published in PMC7254033 (Saudi Journal of Biological Sciences, 2019).
≈ marks a conversion by molar mass, not a printed value. Marks after values point to notes of the source that are not given here.

Tests used:
[1] = DPPH radical scavenging activity; settings: 30 mins in the dark, absorbance at 517 nm
Procedure, shortened: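 DPPH was made up at 0.02% in methanol ([…]), stored closed away from light and heat. Serial dilutions of test compound were mixed with the DPPH solution to eight final two-fold concentrations, with ascorbic acid treated identically as positive control. Mixtures stood 30 min in the dark at room temperature. Absorbance at 517 nm was read against blank. % scavenging = (Ao − As)/Ao × 100, and IC50 was deduced from it. Triplicate.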

[2] = test system: Candida albicans NR-29450; assay: Anti-yeast activity, CLSI M27-A3 microdilution MIC; type: cell-based; settings: NR29450, 48 h, read-out: Antifungal activity Minimal Inhibitory Concentrations, C. albicans
Procedure, shortened: (§1)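 Broth microdilution per CLSI M27-A3 in RPMI 1640 with two-fold serial dilutions over ten concentrations, alongside fluconazole reference dilutions. Strains were kept on agar slopes at 4 °C and subcultured for 48 h before each run. Inoculum was standardized at 2.50 × 10^3 cells/mL, with a blank sterility column. Plates were incubated 48 h at 37 °C. MIC was the lowest concentration with no visible turbidity. Tested in triplicate.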

Candida krusei ATCC 6258 = assay: Anti-yeast activity, CLSI M27-A3 microdilution MIC; type: cell-based; settings: for Antifungal activity, folds less than fuconazole: strain not given, fits C. krusei of Table 3
Procedure, shortened: as §1

Candida glabrata isolate = assay: Anti-yeast activity, CLSI M27-A3 microdilution MIC; type: cell-based; settings: 48 h, 37 °C
Procedure, shortened: as §1

[3] = test system: zymosan stimulated human whole blood phagocytes; assay: Oxidative burst assay; type: cell-based; settings: read-out: ROS Inhibition (IC50 µg/mL)
Procedure, shortened: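 Diluted human whole blood phagocytes were stimulated with zymosan and intracellular ROS measured by luminol-enhanced chemiluminescence. Test compound was given at three concentrations (1, 10 and 100), with ibuprofen as standard anti-inflammatory drug. IC50 was derived.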

Row | Structure (SMILES) | DPPH radical scavenging activity IC50 [1] | MIC [2] | further results
1 | OC(Cn1cncn1)(Cn1cncn1)c1ccc(F)cc1F [Fluconazol, fluconazole, reference compound] |  |  | Antifungal activity Minimal Inhibitory Concentrations, C. krusei (Candida krusei ATCC 6258; 48 h, 37 °C): 50 µg/mL; Antifungal activity Minimal Inhibitory Concentrations, C. glabrata (Candida glabrata isolate): 50 µg/mL
2 | CC(C)Cc1ccc(C(C)C(=O)O)cc1 (centres unmarked) [Ibuprofen] |  |  | IC50 [3]: 11.2 ± 1.9 µg/mL (≈ 54.3 µM)
3 | O=C1O[C@H]([C@@H](O)CO)C(O)=C1O [Vitamin C, ascorbic acid, reference compound] | 3.343 ± 0.271^a µg/mL |  | 

Now from value to compound, other results behind:

Row | DPPH radical scavenging activity IC50 [1] | MIC [2] | Structure (SMILES) | further results
4 | ˃1000 µg/mL | 500 µg/mL (≈ 1090 µM) | CC1(C)CC[C@]2(C(=O)O)CC[C@]3(C)C(=CC[C@@H]4[C@@]5(C)CC[C@H](O)C(C)(C)[C@@H]5CC[C@]43C)[C@@H]2C1 [Compound 5, oleanolic acid] | 
5 | ˃1000 µg/mL | 500 µg/mL (≈ 1170 µM) | C=C(C)[C@@H]1CC[C@]2(C)CC[C@]3(C)[C@H](CC[C@@H]4[C@@]5(C)CC[C@H](O)C(C)(C)[C@@H]5CC[C@]43C)[C@@H]12 [Compound 7, lupeol] | Antifungal activity, folds less than fuconazole (Candida krusei ATCC 6258): 5 folds
6 | ˃1000 µg/mL | 500 µg/mL (≈ 1090 µM) | C=C(C)[C@@H]1CC[C@]2(C(=O)O)CC[C@]3(C)[C@H](CC[C@@H]4[C@@]5(C)CC[C@H](O)C(C)(C)[C@@H]5CC[C@]43C)[C@@H]12 [Compound 8, betulinic acid] | Antifungal activity, folds less than fuconazole (Candida krusei ATCC 6258): 5 folds
7 | ˃1000 µg/mL | 500 µg/mL (≈ 1180 µM) | C=C(C)[C@@H]1CC[C@]2(C)CC[C@]3(C)[C@H](CC[C@@H]4[C@@]5(C)CCC(=O)C(C)(C)[C@@H]5CC[C@]43C)[C@@H]12 [Compound 10, lupenone] | 
